Reference: ChEMBL document CHEMBL5338787, “Discovery of Novel Bruton's Tyrosine Kinase PROTACs with Enhanced Selectivity and Cellular Efficacy” (J Med Chem, 2023)
Calls of active or inactive are those of the source. The calls are words filed in the database; no cut-off is given here.

Key:
[1] = molecular target: T1, Protein cereblon/Tyrosine-protein kinase BTK (Homo sapiens, UniProt Q06187+Q96SW2); experiment: PROTAC activity at BTK/CRBN protein protein interaction in human Ramos cell assessed as degradation of BTK incubated at 111 nM for 17 hrs in presence of -iberdomide at 20 uM measured by Western blot analysis
T1 sequence (Q06187 2-659 limits assumed): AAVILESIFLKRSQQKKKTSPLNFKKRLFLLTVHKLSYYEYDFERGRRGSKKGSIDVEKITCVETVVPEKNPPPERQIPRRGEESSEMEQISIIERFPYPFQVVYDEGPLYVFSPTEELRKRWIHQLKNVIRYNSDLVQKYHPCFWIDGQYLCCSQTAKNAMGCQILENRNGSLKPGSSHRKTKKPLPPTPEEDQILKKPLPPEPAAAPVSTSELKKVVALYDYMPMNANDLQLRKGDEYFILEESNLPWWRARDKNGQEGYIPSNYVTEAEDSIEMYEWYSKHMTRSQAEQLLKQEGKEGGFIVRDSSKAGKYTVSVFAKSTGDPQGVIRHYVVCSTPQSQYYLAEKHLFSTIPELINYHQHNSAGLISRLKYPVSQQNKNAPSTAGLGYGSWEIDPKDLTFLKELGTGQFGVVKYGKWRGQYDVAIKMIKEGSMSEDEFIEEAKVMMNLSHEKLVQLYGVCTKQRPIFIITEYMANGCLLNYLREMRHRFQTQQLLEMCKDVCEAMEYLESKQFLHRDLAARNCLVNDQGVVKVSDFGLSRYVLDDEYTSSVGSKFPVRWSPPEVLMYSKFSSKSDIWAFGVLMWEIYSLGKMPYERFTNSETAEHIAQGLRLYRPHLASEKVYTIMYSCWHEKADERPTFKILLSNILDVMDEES
T1 sequence (Q96SW2 whole entry partner): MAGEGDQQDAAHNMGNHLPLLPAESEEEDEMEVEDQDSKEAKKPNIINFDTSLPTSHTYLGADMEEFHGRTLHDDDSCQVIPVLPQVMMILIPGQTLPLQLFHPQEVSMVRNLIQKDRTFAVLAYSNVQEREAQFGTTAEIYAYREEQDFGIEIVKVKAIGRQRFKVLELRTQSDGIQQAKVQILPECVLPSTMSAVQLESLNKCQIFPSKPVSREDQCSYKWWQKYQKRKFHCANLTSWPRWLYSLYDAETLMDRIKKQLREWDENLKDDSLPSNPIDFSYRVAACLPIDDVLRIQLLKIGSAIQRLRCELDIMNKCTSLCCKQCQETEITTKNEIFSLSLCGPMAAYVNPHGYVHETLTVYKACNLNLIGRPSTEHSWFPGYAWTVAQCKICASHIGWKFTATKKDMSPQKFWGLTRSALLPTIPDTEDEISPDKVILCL

MINO [2] = experiment: Induction of apoptosis in human MINO cells assessed as increase in cleaved caspase 3 level measured after 48 hrs by Western blot analysis; assay type: functional, cell-based; conditions: dose 0.15-3000 nM
Method in brief: (§1)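 TMD8 or Mino cells (2 × 10^6 per well) exposed 48 h to 3000–0.15 nM (3-fold dilution) or 1% DMSO. Lysates BCA-normalised, 8–30 μg per lane on 4–20% Tris-glycine gels, transferred to nitrocellulose, probed with antibodies, HRP chemiluminescence detection and densitometry. Representative of two independent experiments.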

MINO [3] = experiment: Induction of apoptosis in human MINO cells assessed as increase in cleaved PARP level measured after 48 hrs by Western blot analysis; assay type: functional, cell-based; conditions: dose 0.15-3000 nM
Method in brief: as §1

[4] = molecular target: T1, Protein cereblon/Tyrosine-protein kinase BTK; experiment: PROTAC activity at BTK/CRBN protein protein interaction in human Ramos cell assessed as Hook effect incubated at >333 nM for 17 hrs measured by Western blot analysis; assay type: cell-based
Method in brief: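 Ramos or JeKo-1 cells (2 × 10^6 per well) were exposed for 17 h to 3000–0.15 nM PROTAC in 3-fold steps. Cells were lysed and analysed by western blot, with BTK normalised to β-actin. DC50 and Dmax come from the dose-response; DC50 is the mean ± SD of two independent experiments.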

[5] = Cytotoxicity against human MINO cells incubated for 48 hrs by celltitre glo 2.0 assay; assay type: functional, cell-based
MINO [6] = experiment: Induction of apoptosis in human MINO cells assessed as downregulation in Mcl-1 level measured at 0.15 to 3000 nM after 48 hrs by Western blot analysis; assay type: functional, cell-based; conditions: dose 0.15-3000 nM
Method in brief: as §1

TMD8 [7] = experiment: Induction of apoptosis in human TMD8 cells at 333 nM for 48 hrs by Annexin-V/propidium iodide staining based flow cytometric analysis; assay type: functional, cell-based
Method in brief: (§2)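 Cells plated at 2 × 10^6 per well and treated 48 h at 3,000–0.15 nM (3-fold dilutions) or 1% DMSO. Harvested, washed in cold PBS, stained with Annexin V Alexa Fluor 488/propidium iodide, analysed by flow cytometry for % live, apoptotic and necrotic cells. Mean of two independent experiments.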

MINO [8] = experiment: Induction of apoptosis in human MINO cells measured after 48 hrs by Annexin-V/propidium iodide staining based flow cytometric analysis; assay type: functional, cell-based; conditions: dose 0.15-3000 nM
Method in brief: as §2

[9] = molecular target: T2, Tyrosine-protein kinase BTK (Homo sapiens, UniProt Q06187); experiment: Inhibition of BTK in HEK293 cells using NanoGlo substrate incubated for 2 hrs by NanoBRET assay; assay type: cell-based
T2 sequence (Q06187 whole entry): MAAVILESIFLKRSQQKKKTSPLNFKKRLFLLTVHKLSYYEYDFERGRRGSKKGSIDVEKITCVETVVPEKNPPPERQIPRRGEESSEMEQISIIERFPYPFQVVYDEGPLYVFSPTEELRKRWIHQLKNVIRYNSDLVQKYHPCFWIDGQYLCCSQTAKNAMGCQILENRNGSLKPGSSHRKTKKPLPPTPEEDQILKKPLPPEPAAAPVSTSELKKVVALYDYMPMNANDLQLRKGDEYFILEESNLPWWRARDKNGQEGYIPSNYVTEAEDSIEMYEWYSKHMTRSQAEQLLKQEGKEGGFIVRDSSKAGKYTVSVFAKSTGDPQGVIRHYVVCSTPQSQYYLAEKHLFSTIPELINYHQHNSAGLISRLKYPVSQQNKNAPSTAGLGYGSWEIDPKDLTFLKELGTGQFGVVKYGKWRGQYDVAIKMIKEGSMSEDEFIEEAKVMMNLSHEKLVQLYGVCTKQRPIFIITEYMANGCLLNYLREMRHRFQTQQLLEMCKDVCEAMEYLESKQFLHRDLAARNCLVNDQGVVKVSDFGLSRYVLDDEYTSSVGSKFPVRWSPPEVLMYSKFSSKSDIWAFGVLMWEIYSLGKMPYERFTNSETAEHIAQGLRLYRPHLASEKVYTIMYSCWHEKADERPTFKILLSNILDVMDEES

[10] = molecular target: T2, Tyrosine-protein kinase BTK; experiment: Binding affinity to full length BTK (unknown origin) assessed as dissociation constant measured at 37 degree C by TR-FRET assay
[11] = molecular target: T1, Protein cereblon/Tyrosine-protein kinase BTK; experiment: PROTAC activity at BTK/CRBN protein protein interaction in human Ramos cell assessed as degradation of BTK incubated at 111 nM for 17 hrs in presence of GDC-0853 at 1 uM measured by Western blot analysis; assay type: cell-based
Protein cereblon = Protein cereblon (Homo sapiens, UniProt Q96SW2); experiment: Inhibition of CRBN in HEK293 cells using NanoGlo substrate incubated for 2 hrs by NanoBRET assay; assay type: cell-based
Sequence of Protein cereblon (Q96SW2 whole entry): as the sequence (Q96SW2 whole entry partner) above

MINO [12] = experiment: Induction of apoptosis in human MINO cells assessed as decrease in PARP level measured after 48 hrs by Western blot analysis; assay type: functional, cell-based; conditions: dose 0.15-3000 nM
Method in brief: as §1

TMD8 [13] = experiment: Induction of apoptosis in human TMD8 cells assessed as downregulation in Bcl-2 level measured at 0.15 to 3000 nM after 48 hrs by Western blot analysis; assay type: functional, cell-based; conditions: dose 0.15-3000 nM
Method in brief: as §1

MINO [14] = experiment: Induction of apoptosis in human MINO cells assessed as decrease in caspase 3 level measured after 48 hrs by Western blot analysis; assay type: functional, cell-based; conditions: dose 0.15-3000 nM
Method in brief: as §1

MINO [15] = experiment: Induction of apoptosis in human MINO cells assessed as downregulation in Bcl-2 level measured at 0.15 to 3000 nM after 48 hrs by Western blot analysis; assay type: functional, cell-based; conditions: dose 0.15-3000 nM
Method in brief: as §1

MINO [16] = experiment: Induction of apoptosis in human MINO cells at 333 nM for 48 hrs by Annexin-V/propidium iodide staining based flow cytometric analysis; assay type: functional, cell-based
Method in brief: as §2

TMD8 [17] = experiment: Induction of apoptosis in human TMD8 cells assessed as increase in cleaved caspase 3 level measured after 48 hrs by Western blot analysis; assay type: functional, cell-based; conditions: dose 0.15-3000 nM
Method in brief: as §1

- Activity [1]: inactive
- Activity [4]: Active
- IC50 [9]: 97 nM
- Kd [10]: 2.28 nM
- Activity [11]: inactive
- IC50 (Protein cereblon): 107 nM
SMILES: C[C@H]1CN(C(=O)CNc2cccc3c2C(=O)N(C2CCC(=O)NC2=O)C3=O)CCN1c1ccc(Nc2cc(-c3ccnc(N4CCn5c(cc6c5CC(C)(C)C6)C4=O)c3CO)cn(C)c2=O)nc1 (stereo partly drawn)
- Activity (MINO [2]): Active
- Activity (MINO [3]): Active
- IC50 [5]: 2.2 nM
- Activity (MINO [6]): Active
- Activity (TMD8 [7]): Active
- Activity (MINO [8]): Dose-Dependent Effect
- Activity (MINO [12]): Active
- Activity (TMD8 [13]): Active
- Activity (MINO [14]): Active
- Activity (MINO [15]): Active
- Activity (MINO [16]): Active
- Activity (TMD8 [17]): Active
